ChEMBL document CHEMBL4680083, “Identification of Tricyclic Agonists of Sphingosine-1-phosphate Receptor 1 (S1P) Employing Ligand-Based Drug Design” (J Med Chem, 2016)
Activity calls are given as the source filed them. The calls are words filed in the database; no cut-off is given here.

Tests used:
Rattus norvegicus [1] = assay: Antiarthritic activity in Lewis rat model of Complete Freund's adjuvant-induced arthritis assessed as reduction in paw swelling at 0.1 mg/kg, po qd administered for 21 days after CFA injection and measured weekly three times upto day 21 by water displacement plethysmometry; type: functional; settings: time 21.0 day
Method in brief: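 Male Lewis rats, 200−225 g, n = 8 per group. Immunized at the tail base with 100 μL of 10 mg/mL ground Mycobacterium butyricum in incomplete Freund's adjuvant. Oral dosing once daily in PEG300 vehicle from the day of immunization for 21 days, at 0.03, 0.1 or 1.0 mg/kg. Dexamethasone 0.1 mg/kg PO QD as positive control. Paw volume by water displacement plethysmometry, day 7 to day 21.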

Rattus norvegicus [2] = assay: Reduction in circulating lymphocytes count in Lewis rat blood at 1 mg/kg, po measured at 24 hrs by hematology analyzer based analysis; type: functional; set-up: scale not given: the % may be the effect or the level left
Method in brief: (§1)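 Lewis rats were given an oral dose as a solution or suspension in PEG300, with controls receiving vehicle only. Blood was taken by retro-orbital bleeding under isoflurane at 4 and 24 h. Lymphocytes were counted on a hematology analyzer. Reduction is relative to the vehicle group, averaged over the animals in each group (n = 3−4).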

[3] = Plasma concentration in Lewis rat at 1 mg/kg, po measured at 4 hr; type: ADME, organism-based; settings: Lewis, plasma
Method in brief: (§2)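 Lewis rats received a single oral 1.0 mg/kg dose as solution or suspension in PEG300. Blood was drawn retro-orbitally under isoflurane at 4 h and 24 h, within the blood lymphocyte reduction study. n = 3−4 per group, group mean reported.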

[4] = Selectivity index, ratio of EC50 for agonist activity at human S1P3 expressed in CHO cell membranes to EC50 for agonist activity at human S1P1 expressed in CHO cell membranes; type: cell-based
[5] = Ratio of plasma concentration in Lewis rat at 1 mg/kg, po measured at 4 hrs to plasma concentration in Lewis rat at 1 mg/kg, po measured at 24 hrs; type: ADME, organism-based; settings: in vivo
[6] = Plasma concentration in Lewis rat at 1 mg/kg, po measured at 24 hrs; type: ADME, organism-based; settings: Lewis, plasma; method in brief: as §2
[7] = target: Sphingosine 1-phosphate receptor 1 (Homo sapiens, UniProt P21453); assay: Agonist activity at human S1P1 expressed in CHO cell membranes assessed as stimulation of [35S]-GTPgamma-S binding measured after 45 mins by liquid scintillation counting method; set-up: species or system Cell membrane
Method in brief: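 S1P1/CHO cell membranes at 3 μg protein/well with 3-fold compound dilutions. [35S]GTPγS 0.2 nM final, 45 min at room temperature. Filter-plate capture, water washes, scintillation counting. EC50 taken at 50% of each compound's own Ymax.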

[8] = target: Sphingosine 1-phosphate receptor 3 (Homo sapiens, UniProt Q99500); assay: Agonist activity at human S1P3 expressed in CHO cell membranes assessed as stimulation of [35S]-GTPgamma-S binding measured after 45 mins by liquid scintillation counting method; set-up: species or system Cell membrane
Rattus norvegicus [9] = assay: Reduction in circulating lymphocytes count in Lewis rat blood at 1 mg/kg, po measured at 4 hrs by hematology analyzer based analysis; type: functional; set-up: scale not given: the % may be the effect or the level left; method in brief: as §1

Sphingosine 1-phosphate receptor 1, sequence (P21453 whole entry): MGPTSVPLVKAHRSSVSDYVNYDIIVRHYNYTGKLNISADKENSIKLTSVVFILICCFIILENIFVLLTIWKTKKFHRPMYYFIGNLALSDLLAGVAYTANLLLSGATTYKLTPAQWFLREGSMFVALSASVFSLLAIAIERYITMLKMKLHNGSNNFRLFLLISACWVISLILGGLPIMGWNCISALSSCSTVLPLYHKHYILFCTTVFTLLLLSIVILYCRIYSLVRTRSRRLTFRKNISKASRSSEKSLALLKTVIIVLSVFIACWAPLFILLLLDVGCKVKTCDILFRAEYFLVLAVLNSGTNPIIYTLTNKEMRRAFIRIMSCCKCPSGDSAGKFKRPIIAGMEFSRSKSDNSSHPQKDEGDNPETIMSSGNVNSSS
Sphingosine 1-phosphate receptor 3, sequence (Q99500 whole entry): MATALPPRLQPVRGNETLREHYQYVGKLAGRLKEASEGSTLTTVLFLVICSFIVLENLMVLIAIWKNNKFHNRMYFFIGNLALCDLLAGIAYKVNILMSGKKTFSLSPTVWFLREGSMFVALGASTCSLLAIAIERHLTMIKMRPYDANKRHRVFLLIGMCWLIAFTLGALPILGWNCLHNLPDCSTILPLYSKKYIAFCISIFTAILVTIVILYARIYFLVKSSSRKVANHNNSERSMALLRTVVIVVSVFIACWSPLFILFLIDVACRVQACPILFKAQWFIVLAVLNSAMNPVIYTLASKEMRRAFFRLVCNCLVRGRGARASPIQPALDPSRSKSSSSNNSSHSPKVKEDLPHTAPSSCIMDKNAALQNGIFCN

| SMILES | concentration at 4 h [3] | Ratio [5] | concentration at 24 h [6] | EC50 [7] | EC50 [8] | Activity (Rattus norvegicus [1]) | Activity (Rattus norvegicus [2]) | Ratio EC50 [4] | Activity (Rattus norvegicus [9]) |
| --- | --- | --- | --- | --- | --- | --- | --- | --- | --- |
| C[C@@H]1C[C@H]2[C@@H]3CCC4=CC(=O)C=C[C@]4(C)[C@@]3(F)[C@@H](O)C[C@]2(C)[C@@]1(O)C(=O)CO |  |  |  |  |  | Active |  |  |  |
| O=C(O)C1CN(Cc2ccc3c(c2)CCc2c(-c4onc(-c5ccccc5)c4C(F)(F)F)noc2-3)C1 | 34 nM | 4 | 8 nM | 1.3 nM | 4400 nM |  | 79% | 3400 | 66% |
| CC(C)Cc1onc(-c2onc3c2CCc2cc(CN4CC(C(=O)O)C4)ccc2-3)c1C(F)(F)F | 520 nM | 9 | 61 nM | 1.5 nM | > 3100 nM |  | 80% | > 2100 | 86% |
| O=C(O)C1CN(Cc2cc3c(cc2F)-c2noc(-c4noc(-c5ccccc5)c4C(F)(F)F)c2CC3)C1 | 320 nM | 7 | 46 nM | 1.6 nM | 15000 nM |  | 79% | 9400 | 74% |
| O=C(O)C1CN(Cc2ccc3c(c2)CCc2nc(-c4onc(-c5ccccc5)c4C(F)(F)F)oc2-3)C1 | 110 nM | 10 | 11 nM | 5.5 nM | 920 nM |  | 2% | 170 | 62% |

Continued by falling EC50 [7], values first:

| concentration at 4 h [3] | Ratio [5] | concentration at 24 h [6] | EC50 [7] | EC50 [8] | SMILES | Activity (Rattus norvegicus [1]) | Activity (Rattus norvegicus [2]) | Ratio EC50 [4] | Activity (Rattus norvegicus [9]) |
| --- | --- | --- | --- | --- | --- | --- | --- | --- | --- |
| 150 nM | 6 | 26 nM | 0.33 nM | 1400 nM | O=C(O)C1CN(Cc2ccc3c(c2)CCc2c-3noc2-c2nsc(-c3ccccc3)c2C(F)(F)F)C1 |  | 85% | 4200 | 82% |
| 230 nM | 5 | 46 nM | 0.27 nM | 1200 nM | O=C(O)C1CN(Cc2ccc3c(c2)OCc2c-3noc2-c2noc(-c3ccccc3)c2C(F)(F)F)C1 |  | 93% | 4400 | 87% |
| 330 nM | 6 | 56 nM | 0.25 nM | > 31000 nM | O=C(O)C1CN(Cc2ccc3c(c2)OCc2c-3noc2-c2onc(-c3ccccc3)c2C(F)(F)F)C1 |  | 89% | > 120000 | 82% |
